Results from different studies.
Each line is one published result; the experiments were not run side by side.
Observed: enzyme activity
Mode: inhibitor
FGFR1: Fibroblast growth factor receptor 1 (FGFR1, Homo sapiens, UniProt P11362)

CC(C)(C)c1nc2c(s1)c1nc(N)ncc1c1ccc(NS(=O)(=O)c3c(F)cccc3F)c(F)c12
remaining activity (FGFR1; radiometric; 1 µM): 90%

Oc1cccc(-c2nc(N3CCOCC3)c3oc4ncccc4c3n2)c1
remaining activity (FGFR1; 10 µM): 118%

Cc1sc(C(=O)NC2COC2)cc1-n1cc(NC(=O)Nc2c(F)cccc2Cl)cn1
remaining activity (FGFR1; 10 µM): 114%

CCCOc1ccc(OC)c(F)c1C(=O)c1ccc(C(=O)N[C@@H]2CNC[C@H]2NC(=O)c2ccc3[nH]ncc3c2)cc1
remaining activity (Fibroblast growth factor receptor 1 (FGFR1, Homo sapiens, UniProt P11362, V561M); 10 µM): 23%

Cc1cnc(NC2CCOCC2)nc1-n1cnc(C(=O)NC(CN)c2cc(F)cc(Cl)c2)c1 (stereo not drawn)
remaining activity (FGFR1; radiometric; 1 µM): 118%

CC(C)(C)C(=O)c1sc(NC2CCCCC2)nc1N
remaining activity (FGFR1; 10 µM): 87%

COc1cc(Nc2cnc(C#N)c(O[C@H](C)CN(C)C)n2)ncc1-c1cnn(C)c1
remaining activity (FGFR1; radiometric; 1 µM): 107%

O=C(Nc1cnn(-c2csc(C(=O)NC3COC3)c2)c1)Nc1ccccc1Cl
remaining activity (FGFR1; 5 µM): 95.9%

Cc1[nH]c(/C=C2\C(=O)Nc3ccc(F)cc32)c(C)c1C(=O)N[C@H]1CCN(C(=O)N(C)C)C1
remaining activity (FGFR1; 0.1 µM): 122%

CCN(CC)c1ccc(C2=NNC(=O)CC2C)cc1[N+](=O)[O-] (stereo not drawn)
remaining activity (FGFR1; 10 µM): 90%

Nc1nc(Nc2ccccc2)sc1C(=O)c1c(F)cccc1F
remaining activity (FGFR1; 10 µM): 64%

CCN(CC)CCNC(=O)c1c(C)[nH]c(/C=C2\C(=O)Nc3ccc(F)cc32)c1C
remaining activity (FGFR1; 0.1 µM): 79%
